Results from ChEMBL document CHEMBL4270646, “Novel antimalarial chloroquine- and primaquine-quinoxaline 1,4-di-N-oxide hybrids: Design, synthesis, Plasmodium life cycle stage profile, and preliminary toxicity studies” (Eur J Med Chem, 2018).
Activity calls are given as the source filed them. No cut-off for these calls is given here.

Legend:
[1] = Cytotoxicity against human HepG2 cells expressing CD81 assessed as reduction in cell viability after 48 hrs by MTT assay; assay type: cell-based
In short: (§1)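 Cells seeded at 2 × 10^5 per well and allowed 24 h at 37°C, 5% CO2 to form a monolayer. Dilutions added in triplicate and incubated 48 h. MTT (2 mg/mL) then added for 4 h, followed by DMSO for 20 min at room temperature. Absorbance read at 550 nm; DMSO diluent and untreated cells served as negative controls. CC50 derived from the curve.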

[2] = Selectivity index, ratio of CC50 for human HepG2 cells to IC50 for GFP-expressing Plasmodium berghei sporozoites; assay type: toxicity; conditions: read-out: Ratio CC50/IC50
In short: (§2)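 Selectivity index = CC50 (matching cell) / IC50 (matching parasite). Cell–parasite pairs: HepG2-CD81 with P. yoelii, HepG2 with P. berghei, human hepatocytes with P. falciparum.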

[3] = system: Plasmodium falciparum; experiment: Antiplasmodial activity against GFP-harboring Plasmodium falciparum sporozoites infected in human primary hepatocytes assessed as reduction in parasite growth treated every 24 hrs by DAPI staining-based fluorescence microscopic analysis; assay type: functional, organism-based
In short: (§3)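 Collagen-coated wells seeded with HepG2 (P. berghei), HepG2-CD81 (P. yoelii) or primary human hepatocytes (P. falciparum). Sporozoites added: 5×10^3 to 1×10^4 per well to the cell lines, 2.5×10^4 per well to hepatocytes. Compounds given at infection: top 10 µg/mL plus seven serial dilutions, renewed at 3 h and then every 24 h. Cultures grown 40 h (cell lines) or 8 days (hepatocytes) at 37°C. Methanol-fixed, HSP70 immunolabelled, DAPI counterstained. IC50 from logistic regression; triplicate.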

[4] = system: Plasmodium falciparum; experiment: Antiplasmodial activity against chloroquine-sensitive Plasmodium falciparum 3D7 infected in human red blood cells assessed as reduction in parasite growth after 48 hrs by Hoechst 33342 staining based flow cytometric analysis; assay type: functional, organism-based; conditions: 3D7, 48 h
In short: (§4)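 Ring-stage cultures (>80% rings) at 1% parasitaemia in A+ human erythrocytes, 2% haematocrit. Medium RPMI 1640 with 10% A+ serum, 37°C, 5% CO2/5% O2. Compounds in DMSO at 1.56–100 µg/mL final, DMSO ≤1%. After 48 h, cells stained with Hoechst 33342 and 1×10^4 counted by flow cytometry. IC50 from logistic dose-response regression; three independent experiments in triplicate.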

[5] = system: Plasmodium berghei; experiment: Antiplasmodial activity against GFP-harboring Plasmodium berghei sporozoites infected in human HepG2 cells assessed as reduction in parasite growth treated every 24 hrs by DAPI staining-based fluorescence microscopic analysis; assay type: functional, organism-based; conditions: HepG2, 24 h; in short: as §3
[6] = Selectivity index, ratio of CC50 for human primary hepatocytes to IC50 for GFP-expressing Plasmodium falciparum sporozoites; assay type: toxicity; conditions: read-out: Ratio CC50/IC50; in short: as §2
[7] = Selectivity index, ratio of CC50 for human HepG2 cells to IC50 for multidrug-resistant Plasmodium falciparum […]; assay type: toxicity; conditions: read-out: Ratio CC50/IC50
In short: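 Selectivity index = HepG2 CC50 / FCR-3 IC50. CC50 from MTT assay after 48 h exposure, A550. IC50 from 48 h Hoechst 33342 flow-cytometry assay.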

[8] = system: Plasmodium yoelii; experiment: Antiplasmodial activity against GFP-harboring Plasmodium yoelii sporozoites infected in human HepG2 cells expressing CD81 assessed as reduction in parasite growth treated every 24 hrs by DAPI staining-based fluorescence microscopic analysis; assay type: functional, organism-based; conditions: HepG2, 24 h; in short: as §3
[9] = Cytotoxicity against human HepG2 cells assessed as reduction in cell viability after 48 hrs by MTT assay; assay type: cell-based; in short: as §1
[10] = Selectivity index, ratio of CC50 for human HepG2 cells expressing CD81 to IC50 for GFP-expressing Plasmodium yoelii sporozoites; assay type: toxicity; conditions: read-out: Ratio CC50/IC50; in short: as §2
[11] = Cytotoxicity against human primary hepatocytes assessed as reduction in cell viability after 48 hrs by MTT assay; assay type: cell-based, Hepatocyte; in short: as §1
[12] = system: Plasmodium falciparum; experiment: Antiplasmodial activity against the multidrug-resistant Plasmodium falciparum […] infected in human red blood cells assessed as reduction in parasite growth after 48 hrs by Hoechst 33342 staining based flow cytometric analysis; assay type: functional, organism-based; in short: as §4
[13] = system: Mus musculus; experiment: Acute toxicity in BALB/c mouse assessed as necrosis of kidney at 500 mg/kg, po administered as single dose measured at day 14 by haematoxylin and eosin staining based microscopic analysis; assay type: organism-based; conditions: in vivo
In short: (§5)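 Female BALB/c mice, groups of three, single oral dose; vehicle DMSO 100% for controls. Mice euthanised with CO2 on day 14, or earlier if suffering. Gross necropsy performed. Spleen, liver and kidney fixed in formaldehyde 37%, stained with haematoxylin and eosin and examined by light microscopy.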

[14] = system: Mus musculus; experiment: Acute toxicity in BALB/c mouse assessed as ulcerated congestion in stomach at 500 mg/kg, po administered as single dose measured at day 14 by […]; assay type: organism-based; conditions: in vivo; in short: as §5
[15] = system: Plasmodium yoelii; experiment: Antiplasmodial activity against Plasmodium yoelii 17XNL sporozoites infected in BALB/c mouse assessed as decrease in parasitaemia in blood at 100 mg/kg, po measured at day 4 by […] relative to control; assay type: functional; parameters: scale not given: the % may be the effect or the level left
In short: (§6)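 BALB/c mice (6-8 weeks, 20-23 g), n=4 per hybrid group and n=5 per control. Dosed orally at 100 mg/kg (100 µL) on days -1, 0, +1 and +2. Vehicle was DMSO 100%; primaquine diphosphate given at 30 mg/kg daily. On day 0, 5 x 10^3 cryopreserved P. yoelii 17XNL sporozoites injected i.v. Parasitaemia read by Giemsa smear and SYBR Green flow cytometry. Groups compared by Kruskal-Wallis test.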

[16] = system: Plasmodium yoelii; experiment: Antiplasmodial activity against Plasmodium yoelii 17XNL sporozoites infected in BALB/c mouse assessed as pre-patent time period of parasitaemia at 100 mg/kg, po measured at day 4 by […]; assay type: functional; in short: as §6
[17] = system: Plasmodium yoelii; experiment: Antiplasmodial activity against Plasmodium yoelii 17XNL sporozoites infected in BALB/c mouse assessed as parasite reduction at 100 mg/kg, po measured at day 1 to day 4 by […]; assay type: functional, organism-based; in short: as §6
[18] = system: Mus musculus; experiment: Acute toxicity in BALB/c mouse assessed as necrosis of liver at 500 mg/kg, po administered as single dose measured at day 14 by haematoxylin and eosin staining based microscopic analysis; assay type: organism-based; conditions: in vivo; in short: as §5
[19] = system: Plasmodium yoelii; experiment: Antiplasmodial activity against Plasmodium yoelii 17XNL sporozoites infected in BALB/c mouse assessed as parasite burden at 100 mg/kg, po measured at day 4 by […] (reference value: 0.06%); assay type: functional; in short: as §6
[20] = system: Plasmodium berghei; experiment: (§7) Antiplasmodial activity against GFP-expressing gametocytes of Plasmodium berghei sporozoites in Anopheles stephensi mosquitoes feeded on blood from infected Swiss mouse assessed as reduction in number of oocysts in mosquito midgut at 100 mg/kg, ip pretreated for 1.5 hrs followed by blood feeding of mosquito and measured at 8 days post mosquitoes infection by fluorescence microscopic method relative to control; assay type: functional; parameters: scale not given: the % may be the effect or the level left
In short: (§8)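 Swiss mice (female, 6 weeks) infected i.p. with PbGFP-infected red cells (200 µL, 3000 parasites/µL). Gametocytes monitored 4 days by Giemsa smear and exflagellation. Hybrid given i.p. at 100 mg/kg in DMSO 1.5 h before A. stephensi fed 1 h on mice with 1% gametocytes. Controls were untreated and DMSO-treated mice. Thirty mosquitoes per group dissected after 8 days. Midgut oocysts counted by fluorescence microscopy against control mosquitoes taken as 100%.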

[21] = system: Plasmodium berghei; experiment: as §7, with “in” for “in number of oocysts in”, “infection” for “midgut”; assay type: functional; parameters: scale not given: the % may be the effect or the level left; in short: as §8
[22] = system: Plasmodium berghei; experiment: Potency index, ratio of primaquine IC50 to compound IC50 for GFP-expressing Plasmodium berghei sporozoites infected in human HepG2 cells; assay type: functional

Cc1c(C(=O)NCCNc2ccnc3cc(Cl)ccc23)[n+]([O-])c2cc(Cl)ccc2[n+]1[O-]
CC50 at 48 h [1]: 69.9 µM
selectivity ratio [2]: 2.15
IC50 [3]: 6.39 µM
IC50 [4]: 0.52 µM
IC50 [5]: 10.1 µM
selectivity ratio [6]: 9.56
selectivity ratio [7]: 54.6
IC50 [8]: 14.6 µM
CC50 at 48 h [9]: 21.8 µM
selectivity ratio [10]: 4.78
CC50 at 48 h [11]: 61.1 µM
IC50 [12]: 0.4 µM

COc1cc(NC(C)CCCN)c2ncccc2c1 (stereo not drawn) [PRIMAQUINE]
CC50 at 48 h [1]: 69.8 µM
Activity [13]: Non-Toxic
selectivity ratio [2]: 33
IC50 [4]: 9.86 µM
IC50 [5]: 3.65 µM
selectivity ratio [6]: 136
selectivity ratio [7]: 109
Activity [14]: Toxic
IC50 [8]: 2.13 µM
CC50 at 48 h [9]: 120 µM
Activity [15]: 100%
selectivity ratio [10]: 32.8
Time [16]: 24 h
Activity [17]: inactive
Activity [18]: Non-Toxic
IC50 [12]: 1.1 µM

COc1cc(NC(C)CCCNC(=O)c2c(C)[n+]([O-])c3ccc(Cl)cc3[n+]2[O-])c2ncccc2c1 (stereo not drawn)
CC50 at 48 h [1]: > 198 µM
Activity [19]: 0.01%
selectivity ratio [2]: 136
IC50 [3]: 3.64 µM
IC50 [4]: 62.6 µM
IC50 [5]: 1.14 µM
selectivity ratio [6]: 54.5
selectivity ratio [7]: 3.34
IC50 [8]: 5.71 µM
CC50 at 48 h [9]: 155 µM
selectivity ratio [10]: 34.7
Activity [20]: 77%
Activity [21]: 23%
Ratio IC50 [22]: 3.2
CC50 at 48 h [11]: > 198 µM
IC50 [12]: 36.1 µM

COc1ccc2c(c1)[n+]([O-])c(C(=O)NCCNc1ccnc3cc(Cl)ccc13)c(C)[n+]2[O-]
IC50 [4]: 2.11 µM
selectivity ratio [7]: 44.8
CC50 at 48 h [9]: 92.7 µM
IC50 [12]: 2.07 µM

CCN(CC)CCCC(C)Nc1ccnc2cc(Cl)ccc12 (stereo not drawn) [CHLOROQUINE]
CC50 at 48 h [9]: 137 µM

Cc1c(C(=O)NCCNc2ccnc3cc(Cl)ccc23)[n+]([O-])c2ccccc2[n+]1[O-]
IC50 [4]: 0.78 µM
selectivity ratio [7]: 30.6
CC50 at 48 h [9]: 58.2 µM
IC50 [12]: 1.9 µM
